# Experimental data of several laboratories.
# Protocols differ between the studies behind these lines.
SMILES,test system,conditions,Tmax [min]
CCc1ccc(Cc2cc([C@@H]3O[C@H](CO)[C@@H](O)[C@H](O)[C@H]3O)cc3c2CCC3)cc1,"male C57BL/6 mouse, plasma","oral, 1 mg/kg",30
CC(C)(C)c1ccc(O)c(CN(Cc2cc(C(C)(C)C)ccc2O)C2CCC(NC(N)=O)CC2)c1 (stereo not drawn),"male C57BL/6 mouse, brain","intraperitoneal, 5 mg/kg, single dose",30
CC(C)c1cnn2c(NCc3ccccc3)cc(NC[C@H]3CCNC[C@@H]3O)nc12,"male CD-1 mouse, plasma",oral,120
COc1nc(-c2cc(C)c(N[C@@H](C)c3ccc(F)cc3)nn2)ccc1-n1cnc(C)c1,"male CD-1 mouse, plasma","oral, 5 mg/kg, single dose",60
NC[C@@H]1O[C@H](O[C@H]2[C@@H](O)[C@H](O[C@@H]3[C@@H](O)[C@H](N)C[C@H](N)[C@H]3O[C@H]3O[C@H](CO)[C@@H](O)[C@H](O)[C@H]3N)O[C@@H]2CO)[C@H](N)[C@@H](O)[C@@H]1O,"male BALB/c mouse, plasma","oral, 500 mg/kg",60
C=CC(=O)N1CC2CC(n3nc(-c4ccc(C(=O)Nc5ccccn5)cc4)c4c(N)ncnc43)CC2C1 (stereo not drawn),"SCID mouse, plasma","oral, 1 mg/kg",15
CN1CCN(C(=O)CN[C@@H]2C[C@H]2c2ccc(OCc3ccccc3)cc2)CC1,"mouse, plasma","intraperitoneal, 10 mg/kg",4.8
CS(=O)(=O)CCNCc1ccc(-c2ccc3ncnc(Nc4ccc(OCc5cccc(F)c5)c(Cl)c4)c3c2)o1,"nude mouse, plasma","oral, 100 mg/kg, single dose",120
Cc1noc([C@H](Cc2c[nH]cn2)NC(=O)CN(CCCc2ccccc2)CC(=O)O)n1,"male C57BL/6 mouse, plasma","intraperitoneal, 30 mg/kg",10
Cc1cc(Nc2ccc(S(F)(F)(F)(F)F)cc2)n2ccnc2n1,"male Swiss mouse, plasma","oral, 100 mg/kg, single dose",30
CC(C)(C)c1cc(NC(=O)Nc2ccc(Oc3ccnc4[nH]c(=O)cnc34)cc2F)n(-c2ccccc2)n1,"BALB/c mouse, plasma","oral, 10 mg/kg",30
Cc1cc(NC(=O)c2cccc3cc(-c4cccc5[nH]nc(N)c45)ccc23)ccc1F,"male CD-1 mouse, plasma","oral, 10 mg/kg",60
CCc1cc(C(=O)NC)c2nccc(N3CCc4c(cc(Cn5ccnc5)cc4-c4cn(C)nc4C(F)(F)F)C3=O)c2c1,"male CD-1 mouse, plasma","oral, 50 mg/kg",48
CN1CCC[C@H](CN2c3ccccc3Sc3ccccc32)C1.Cl,"mouse, plasma","oral, 64 mg/kg, single dose",120
COc1ccc2c3c1O[C@H]1C[C@@H](OC(=O)c4ccccc4)C=C[C@@]31CCN(C)C2,"mouse, brain","intravenous, 3 mg/kg",3
OC[C@H]1O[C@@H](c2ccc(Cl)c(Cc3ccc(O[C@H]4CCOC4)cc3)c2)[C@H](O)[C@@H](O)[C@@H]1O,"CD-1 mouse, plasma","intravenous, 5 mg/kg",4.8
CNC(=O)c1cc(OC)cc2c(N3CCc4c(cc(Cn5ccnc5)cc4-c4cn(C)nc4C(F)(F)F)C3=O)ccnc12,"male CD-1 mouse, plasma","oral, 50 mg/kg",48
O=S(=O)(c1ccc(-c2ccc3nccc(Nc4ccncn4)c3c2)cc1)N1CCOCC1,"female BALB/c mouse, brain","intraperitoneal, 10 mg/kg",15
